The values below come from ChEMBL document CHEMBL1148490, “Synthesis, characterization, and preliminary in vivo tests of new poly(ethylene glycol) conjugates of the antitumor agent 10-amino-7-ethylcamptothecin” (J Med Chem, 2004).

Each structure is given as a SMILES string. “And” between values parts separate entries of the source, which are not always exact repeats. Identical values can stand only once.

The test system of series [1] is Mus musculus. The experiment in a line: Antitumor activity evaluated as tumor weight on day 21 of Meth A Fibrosarcoma in BALB/c mice at a dose of 100 mg/kg administered intravenously on day 5. The note with it: route intravenous. In kind it is functional. In a few lines: (§1)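 Meth A cells, 5 × 10^5/mouse, inoculated subcutaneously on day 0 into 7 week old male BALB/c mice, five per group. A single intravenous injection on day 5; saline for controls. Tumours weighed on day 21. Doses in mg/kg expressed as free drug. Inhibition rate derived from tumour weight relative to the saline control group.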

Series [2] relates to Mus musculus. As to the kind of experiment: Antitumor activity evaluated as tumor weight on day 21 of Meth A Fibrosarcoma in BALB/c mice at a dose of 25 mg/kg administered intravenously on day 5. In kind it is functional. The conditions noted are these: route intravenous. Put shortly: as §1
Series [3] relates to Mus musculus. As to the kind of experiment: Antitumor activity evaluated as tumor weight on day 21 of Meth A Fibrosarcoma in BALB/c mice at a dose of 50 mg/kg administered intravenously on day 5. It is filed as functional. The conditions noted are these: route intravenous. In a few lines: as §1
In series [4] the test system is Mus musculus. As to the kind of experiment: (§2) Inhibition rate of tumor growth at 25 mg/kg single iv administration against Meth A fibrosarcoma cells in BALB/c Mice. In kind it is functional. Put shortly:
(§3)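 Male BALB/c mice, 7 weeks old (five per group), inoculated s.c. with Meth A cells at 5 × 10^5 cells/mouse on day 0. Single i.v. injection on day 5, doses expressed as free drug equivalent; control group given saline. Tumors weighed on day 21 (mean ± SD); inhibition rate derived from tumor weight relative to control.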

The subject of series [5] is Mus musculus. The experiment in a line: Evaluated for survival time of P388 Leukemia implanted female CDF1 Mice at a dose of 100 mg/kg. In kind it is functional. In a few lines: (§4)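 Female CDF1 mice inoculated intraperitoneally on day 0 with 1 × 10^6 P388 or P388/ADM (adriamycin-resistant, MDR-expressing) cells per mouse. Intravenous dosing on days 1, 5 and 9; doses listed are total mg/kg. Survival monitored for 40 days, reported as mean ± SD days. T/C% = (mean survival days of treated group / mean survival days of control group) × 100.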

Series [6] deals with Mus musculus. As to the kind of experiment: Evaluated for survival time of P388 Leukemia implanted female CDF1 Mice at a dose of 50 mg/kg. In kind it is functional. In a few lines:
as §4

For series [7], the system named is Mus musculus. As to the kind of experiment: Evaluated for survival time of P388/ADM Leukemia implanted female CDF1 Mice at a dose of 50 mg/kg. In kind it is functional. In a few lines:
as §4

In series [8] the test system is Mus musculus. As to the kind of experiment: Inhibition rate of tumor growth at 100 mg/kg single iv administration against Meth A fibrosarcoma cells in BALB/c Mice. In kind it is functional. Put shortly:
as §3

In series [9] the test system is Mus musculus. As to the kind of experiment: Inhibition rate of tumor growth at 50 mg/kg single iv administration against Meth A fibrosarcoma cells in BALB/c Mice. It is filed as functional. Put shortly: as §3
In series [10] the test system is Mus musculus. As to the kind of experiment: Ratio between mean survival days of treated group and control group at a dose of 100 mg/kg. In kind it is functional. In a few lines:
as §4

In series [11] the test system is Mus musculus. The experiment in a line: Ratio between mean survival days of treated group and control group at a dose of 25 mg/kg. In kind it is functional. In a few lines:
as §4

In series [12] the test system is Mus musculus. The experiment in a line: Ratio between mean survival days of treated group and control group at a dose of 50 mg/kg. In kind it is functional. Put shortly: as §4
The test system of series [13] is Mus musculus. As to the kind of experiment: Evaluated for survival time of P388/ADM Leukemia implanted female CDF1 Mice at a dose of 100 mg/kg. In kind it is functional. In a few lines: as §4
Series [14] is filed under the species Rattus norvegicus. The experiment in a line: (§5) Area under curve of the compound was determined. In kind it is ADME, organism-based. The note with it: in vivo. Put shortly: (§6)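 Rats given a single iv dose via the right femoral vein after full recovery from anaesthesia, then a saline flush. Free drug dissolved in DMSO/10 mM H3PO4 (10/1); sodium salt in water. Blood (200 µL) drawn from a left femoral artery cannula at 2, 5, 10, 30 min and 1, 3, 5, 7 h. Plasma diluted in H3PO4 with camptothecin internal standard.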

Series [15] in a line: Maximum plasma concentration at a dose of 4 mg/kg in Rat Plasma after iv administration. In kind it is ADME, organism-based. Also noted: dose 4 mg/kg, route intravenous. Put shortly: as §6
Series [16] in a line: Mean residence time at a dose of 4 mg/kg in Rat Plasma after iv administration. It is filed as ADME, organism-based. The arrangement: dose 4 mg/kg, route intravenous. Put shortly:
as §6

A short description of series [17]: Tmax at a dose of 4 mg/kg in Rat Plasma after iv administration. In kind it is ADME, organism-based. Also noted: dose 4 mg/kg, route intravenous. In a few lines:
as §6

Series [18] deals with Mus musculus. The series is described as §2. It is filed as functional. In a few lines: as §1
The source holds these as a separate data set.

Series [19] in a line: (§7) Half life at a dose of 4 mg/kg in Rat Plasma after iv administration. In kind it is ADME, organism-based. Also noted: dose 4 mg/kg, route intravenous. Put shortly: as §6
The test system of series [20] is Mus musculus. As to the kind of experiment: Evaluated for survival time of P388 Leukemia implanted female CDF1 Mice at a dose of 25 mg/kg. In kind it is functional. Put shortly: as §4
The species entered for series [21] is Mus musculus. The experiment in a line: Ratio between mean survival days of treated group and control group. It is filed as functional. Put shortly:
as §4

For series [22], the system named is Mus musculus. The experiment in a line: Evaluated for survival time of P388/ADM Leukemia implanted female CDF1 Mice at a dose of 25 mg/kg.
The nature of series [23]: as §7. It is filed as ADME, organism-based. The arrangement: dose 4 mg/kg, route intravenous. Put shortly: (§8)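 Rats given a single i.v. dose via right femoral vein after recovery from anesthesia, then saline flush. Blood drawn from left femoral artery cannula at 2, 5, 10, 30 min and 1, 3, 5, 7 h. Plasma diluted in 0.146 M H3PO4 with CPT internal standard, then on-line SPE and C18 HPLC with fluorescence detection (ex 390/em 513 nm). LOQ 2 ng/mL. Noncompartmental analysis; AUCinf by trapezoidal rule with extrapolation; n = 1–2 rats.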
This is another data set of the same source.

Series [24] in a line: as §5. It is filed as ADME. Put shortly: as §8
Series [25] concerns Rattus norvegicus. The experiment in a line: Vdss at a dose of 4 mg/kg in Rat Plasma after iv administration. It is filed as organism-based. The arrangement: dose 4 mg/kg. In a few lines: as §6
Series [26] has as its system Rattus norvegicus. The experiment in a line: CLtot at a dose of 4 mg/kg in Rat Plasma after iv administration. It is filed as organism-based. Also noted: dose 4 mg/kg. Put shortly: as §6

Usually T/C stands for the result in the treated group divided by that in the control group, in per cent. As to `CCc1c2c(nc3ccc(OC(=O)N4CCC(N5CCCCC5)CC4)cc13)-c1cc3c(c(=O)n1C2)COC(=O)[C@]3(O)CC` [IRINOTECAN], the Antitumor activity in the series on Mus musculus [1] is 1.16 g; with Mus musculus [2], 1.24 g; in the series with Mus musculus [3], 1.31 g; with Mus musculus [4], 49.5%. Moreover, the Survival time in the series with Mus musculus [5] was found to be 17.5 days; in the series with Mus musculus [6], 14.5 days; in the series with Mus musculus [7], 14.7 days; in the series on Mus musculus [13], 15.7 days. Besides, the Inhibition rate in the series with Mus musculus [8] is 52.7%; in the series on Mus musculus [9], 46.6%. For the same molecule, the T/C in the series on Mus musculus [10] is 228%; in the series with Mus musculus [11], 172% and 129%; in the series with Mus musculus [12], 189%.
A word on the Cmax: it is the maximum level reached in the sampled fluid or tissue. The term MRT inf denotes the average time that molecules of a dose stay in the body. By Tmax is commonly meant the time at which the peak concentration occurs. As a reminder, the half-life is the time in which the quantity being followed falls by half. A low value points to fast loss. For `CCc1c2c(nc3ccc(N)cc13)-c1cc3c(c(=O)n1C2)COC(=O)[C@]3([O-])CC.[Na+]`, the AUC inf in the series listed under Rattus norvegicus [14] was 1.71 µg/h/mL. In series [15], this molecule registered a Cmax of 10500 ng/mL. In [16], this molecule came in with a mean residence time MRT inf of 1.09 h. Besides, the Tmax in series [17] is 2 min. Moreover, the results for the Antitumor activity in the series on Mus musculus [1], in the series with Mus musculus [2] and with Mus musculus [3] were 0.88 g, 0.93 g and 0.88 g, respectively. Moreover, the figures for the Inhibition rate with Mus musculus [8], in the series with Mus musculus [18] and with Mus musculus [9] were 69.3%, 62.3% and 64%, respectively. In series [19], this molecule gave a half-life of 2.26 h.
In the case of `COc1cccc2c1C(=O)c1c(O)c3c(c(O)c1C2=O)C[C@@](O)(C(=O)CO)C[C@@H]3O[C@H]1C[C@H](N)[C@H](O)[C@H](C)O1` [DOXORUBICIN], the Activity in the series on Mus musculus [20] was 20 days; with Mus musculus [22], 9.8 days. The T/C in the series filed under Mus musculus [21] was 261% and 102%.
Regarding `CCc1c2c(nc3ccc(N)cc13)-c1cc3c(c(=O)n1C2)COC(=O)[C@]3(O)CC` [listing 1 of 2 here], in [15], the highest concentration (Cmax) came out at 10500 ng/mL. The mean residence time (MRT inf) in [16] is 1.09 h. Also, the Tmax in series [17] was 2 min. Moreover, the half-life in [23] was 2.25 h. This molecule had an AUC inf in [24] of 2.08 µg/h/mL.
Turning to `CCc1c2c(nc3ccc(N)cc13)-c1cc3c(c(=O)n1C2)COC(=O)[C@]3(O)CC` [listing 2 of 2 here], the Vdss with Rattus norvegicus [25] is 2.65 L/kg and 2.37 L/kg. The CL (mL.min-1.kg-1) with Rattus norvegicus [26] is 40.3 and 34.5.
